Measurements reported in ChEMBL document CHEMBL5712913, “Discovery of novel ATAD2 bromodomain inhibitors that trigger apoptosis and autophagy in breast cells by structure-based virtual screening” (J Enzyme Inhib Med Chem, 2020).
Each block holds one molecule with its values, some of them ahead of it. Calls of active or inactive are those of the source. No cut-off for these calls is given here.

Key:
MDA-MB-231 [1] = test: Inhibition of ATAD2 in human MDA-MB-231 cells by measuring c-myc protein level at 1.25 to 5 uM for 24 hrs by Western blot analysis; type: functional, cell-based; details: dose 1.25-5 µM
How it was run: (§1)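 MDA-MB-231 cells treated with 1.25, 2.5 and 5.0 µM for 24 h. Lysates separated on 10–15% SDS-PAGE and blotted to PVDF. c-Myc and p-cMyc detected with HRP/ECL, with β-actin as loading control.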

MDA-MB-231 [2] = test: Inhibition of ATAD2 in human MDA-MB-231 cells by measuring reduction in color intensity at 2.5 uM by immuno chemistry analysis; type: functional, cell-based
How it was run: (§2)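 MDA-MB-231 cells treated at 2.5 µM. Anti-ATAD2 or anti-p-cMyc primary (1:200 in PBS/1% BSA) applied overnight at 4 °C, then fluorescent secondary antibody 1 h at room temperature. Nuclei counterstained with DAPI, green signal imaged.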

MDA-MB-231 [3] = test: Inhibition of ATAD2 in human MDA-MB-231 cells assessed as downregulation of c-myc phosphorylation at 2.5 uM by immuno chemistry analysis; type: cell-based; how it was run: as §2
MDA-MB-231 [4] = test: Inhibition of ATAD2 in human MDA-MB-231 cells by measuring c-myc phosphorylation at 1.25 to 5 uM for 24 hrs by Western blot analysis; type: functional, cell-based; details: dose 1.25-5 µM; how it was run: as §1
MDA-MB-231 [5] = test: Induction of apoptosis in human MDA-MB-231 cells assessed as necrotic cells at 1.25 microM after 24 hrs by Annexin-V/PI staining based flow cytometry (Rvb= 1.22%); type: functional
MDA-MB-231 [6] = test: Induction of apoptosis in human MDA-MB-231 cells assessed as late apoptotic cells at 1.25 microM after 24 hrs by Annexin-V/PI staining based flow cytometry (Rvb= 2.46%); type: functional
MDA-MB-231 [7] = test: Induction of apoptosis in human MDA-MB-231 cells assessed as early apoptotic cells at 1.25 microM after 24 hrs by Annexin-V/PI staining based flow cytometry (Rvb= 3.14 %); type: functional
MDA-MB-231 [8] = test: Induction of apoptosis in human MDA-MB-231 cells assessed as necrotic cells at 2.5 microM after 24 hrs by Annexin-V/PI staining based flow cytometry (Rvb= 1.22%); type: functional
MDA-MB-231 [9] = test: Induction of apoptosis in human MDA-MB-231 cells assessed as late apoptotic cells at 2.5 microM after 24 hrs by Annexin-V/PI staining based flow cytometry (Rvb= 2.46%); type: functional
MDA-MB-231 [10] = test: Induction of apoptosis in human MDA-MB-231 cells assessed as viable cells at 2.5 microM after 24 hrs by Annexin-V/PI staining based flow cytometry (Rvb= 93.17 %); type: functional; details: read-out: Activity
MDA-MB-231 [11] = test: Induction of apoptosis in human MDA-MB-231 cells assessed as early apoptotic cells at 2.5 microM after 24 hrs by Annexin-V/PI staining based flow cytometry (Rvb= 3.14 %); type: functional
MDA-MB-231 [12] = test: Induction of apoptosis in human MDA-MB-231 cells assessed as necrotic cells at 5 microM after 24 hrs by Annexin-V/PI staining based flow cytometry (Rvb= 1.22%); type: functional
MDA-MB-231 [13] = test: Induction of apoptosis in human MDA-MB-231 cells assessed as late apoptotic cells at 5 microM after 24 hrs by Annexin-V/PI staining based flow cytometry (Rvb= 2.46%); type: functional
MDA-MB-231 [14] = test: Induction of apoptosis in human MDA-MB-231 cells assessed as viable cells at 5 microM after 24 hrs by Annexin-V/PI staining based flow cytometry (Rvb= 93.17 %); type: functional; details: read-out: Activity
MDA-MB-231 [15] = test: Induction of apoptosis in human MDA-MB-231 cells assessed as early apoptotic cells at 5 microM after 24 hrs by Annexin-V/PI staining based flow cytometry (Rvb= 3.14 %); type: functional
MDA-MB-231 [16] = test: Induction of apoptosis in human MDA-MB-231 cells assessed as increase of Bax expression after 24 hrs by Western blot assay; type: functional, cell-based; details: dose 1.25-5 µM
How it was run: (§3)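 MDA-MB-231 cells (DMEM, 10% FBS, 5% CO2) exposed to 1.25, 2.5 or 5 μM for 24 h. Adherent and floating cells lysed in Hepes 50 mM pH 7.4/1% Triton X-100 buffer with phosphatase and protease inhibitors. Equal protein run on 10–15% SDS-PAGE, transferred to PVDF, detected by HRP/ECL. Bands normalised to β-actin, compared with DMSO control by unpaired t-test.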

MDA-MB-231 [17] = test: Induction of apoptosis in human MDA-MB-231 cells assessed as reduction of Bcl-2 expression after 24 hrs by Western blot assay; type: functional, cell-based; details: dose 1.25-5 µM; how it was run: as §3
MDA-MB-231 [18] = test: Induction of apoptosis in human MDA-MB-231 cells assessed as reduction of cleavage of caspase 3 after 24 hrs by Western blot assay; type: functional, cell-based; details: dose 1.25-5 µM; how it was run: as §3
MDA-MB-231 [19] = test: Induction of apoptosis in human MDA-MB-231 cells assessed as reduction of cleavage of caspase 8 after 24 hrs by Western blot assay; type: functional, cell-based; details: dose 1.25-5 µM; how it was run: as §3
MDA-MB-231 [20] = test: Induction of autophagy in human MDA-MB-231 cells assessed as downregulation of PI3K expression at 1.25 to 5 uM for 24 hrs by Western blot assay; type: functional, cell-based; details: dose 1.25-5 µM
How it was run: (§4)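 MDA-MB-231 cells treated with 1.25, 2.5 or 5 µM for 24 h. Lysates made in Hepes pH 7.4/Triton X-100 buffer with protease and phosphatase inhibitors, then run on SDS-PAGE, blotted to PVDF and detected by HRP/ECL. p-PI3K and p-mTOR Ser2448 bands normalised to β-actin.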

MDA-MB-231 [21] = test: Induction of autophagy in human MDA-MB-231 cells assessed as downregulation of AKT expression at 1.25 to 5 uM for 24 hrs by Western blot assay; type: functional, cell-based; details: dose 1.25-5 µM
MDA-MB-231 [22] = test: Induction of autophagy in human MDA-MB-231 cells assessed as downregulation of mTOR expression at 1.25 to 5 uM for 24 hrs by Western blot assay; type: functional, cell-based; details: dose 1.25-5 µM; how it was run: as §4
MDA-MB-231 [23] = test: Induction of autophagy in human MDA-MB-231 cells assessed as downregulation of mTOR at ser2448 residue expression at 1.25 to 5 uM for 24 hrs by Western blot assay; type: functional, cell-based; details: dose 1.25-5 µM; how it was run: as §4
MDA-MB-231 [24] = test: Induction of autophagy in human MDA-MB-231 cells assessed as aggregation of LC3 puncta after 24 hrs by immunofluorescence analysis; type: functional, cell-based
How it was run: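 MDA-MB-231 cells transfected with GFP/mRFP-LC3, then exposed to 2.5 µM for 24 h. LC3 puncta and autophagy ratio scored under a fluorescence microscope.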

MDA-MB-231 [25] = test: Induction of autophagy in human MDA-MB-231 cells assessed as increase of ULK1 expression after 24 hrs by Western blot assay; type: functional, cell-based; details: dose 1.25-5 µM
MDA-MB-231 [26] = test: Induction of autophagy in human MDA-MB-231 cells assessed as increase of p-ULK1 expression after 24 hrs by Western blot assay; type: functional, cell-based; details: dose 1.25-5 µM
MDA-MB-231 [27] = test: Induction of autophagy in human MDA-MB-231 cells assessed as increase of beclin 1 expression after 24 hrs by Western blot assay; type: functional, cell-based; details: dose 1.25-5 µM
MDA-MB-231 [28] = test: Induction of autophagy in human MDA-MB-231 cells assessed as increase of LC3-II expression after 24 hrs by Western blot assay; type: functional, cell-based; details: dose 1.25-5 µM
MDA-MB-231 [29] = test: Induction of autophagy in human MDA-MB-231 cells assessed as degradation of SQSTM1/p62 after 24 hrs by Western blot assay; type: functional, cell-based; details: dose 1.25-5 µM
[30] = target: T1, ATPase family AAA domain-containing protein 2 (Homo sapiens, UniProt Q6PL18); test: Inhibitory activity against ATAD2 (unknown origin) at bromodomain incubated for 180 min by Tr-FRET assay
T1 sequence (Q6PL18 whole entry): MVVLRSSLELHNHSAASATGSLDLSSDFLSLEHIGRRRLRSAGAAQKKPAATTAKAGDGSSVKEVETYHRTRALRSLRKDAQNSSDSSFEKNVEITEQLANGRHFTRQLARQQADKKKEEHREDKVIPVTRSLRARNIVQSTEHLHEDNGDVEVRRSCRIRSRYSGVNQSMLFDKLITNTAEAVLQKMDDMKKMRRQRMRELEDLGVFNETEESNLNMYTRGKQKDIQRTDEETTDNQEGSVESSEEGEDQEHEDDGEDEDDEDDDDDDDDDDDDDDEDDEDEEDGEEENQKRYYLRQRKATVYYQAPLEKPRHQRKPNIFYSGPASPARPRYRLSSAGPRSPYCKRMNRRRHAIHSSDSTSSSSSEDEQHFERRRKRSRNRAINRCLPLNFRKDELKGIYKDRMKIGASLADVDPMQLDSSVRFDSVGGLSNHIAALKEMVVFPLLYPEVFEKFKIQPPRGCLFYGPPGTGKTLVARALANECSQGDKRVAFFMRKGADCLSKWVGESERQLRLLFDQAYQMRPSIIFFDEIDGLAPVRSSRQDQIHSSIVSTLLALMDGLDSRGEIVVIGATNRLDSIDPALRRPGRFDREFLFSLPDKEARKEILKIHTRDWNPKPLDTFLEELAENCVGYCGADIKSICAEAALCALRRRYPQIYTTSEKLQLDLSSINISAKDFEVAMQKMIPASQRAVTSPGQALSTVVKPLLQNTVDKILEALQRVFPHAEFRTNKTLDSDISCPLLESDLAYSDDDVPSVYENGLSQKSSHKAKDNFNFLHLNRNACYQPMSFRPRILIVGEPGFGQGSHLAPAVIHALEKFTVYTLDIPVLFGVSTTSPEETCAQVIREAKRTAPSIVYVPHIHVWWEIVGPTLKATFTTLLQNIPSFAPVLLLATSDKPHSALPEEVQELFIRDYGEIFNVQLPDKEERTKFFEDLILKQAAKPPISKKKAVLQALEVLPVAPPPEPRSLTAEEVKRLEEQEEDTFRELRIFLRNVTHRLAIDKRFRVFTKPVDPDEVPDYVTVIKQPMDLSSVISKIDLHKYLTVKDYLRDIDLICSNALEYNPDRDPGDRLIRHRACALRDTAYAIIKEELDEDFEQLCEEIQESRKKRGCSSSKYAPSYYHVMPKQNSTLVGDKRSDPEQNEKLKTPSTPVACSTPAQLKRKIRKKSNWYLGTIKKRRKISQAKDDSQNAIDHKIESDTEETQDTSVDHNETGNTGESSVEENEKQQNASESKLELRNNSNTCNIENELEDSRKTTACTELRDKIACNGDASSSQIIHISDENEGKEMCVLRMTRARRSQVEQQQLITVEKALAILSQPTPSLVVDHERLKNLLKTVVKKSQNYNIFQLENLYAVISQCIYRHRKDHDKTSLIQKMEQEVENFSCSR
How it was run: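 Recombinant ATAD2 bromodomain and BET ligand read by TR-FRET. Compounds diluted in DMSO, then 20-fold in 5% DMSO in reaction buffer; 2 µl added per 20 µl reaction. Incubated 180 min, then acceptor/donor fluorescence ratio read. Each concentration run in duplicate.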

SMILES: CC1=C(C#N)c2nc(N)c(C#N)c(C)c2/C1=C\c1ccc(-c2cc(C(=O)O)ccc2Cl)o1
Activity (MDA-MB-231 [1]): Active
Activity (MDA-MB-231 [2]): Active
inhibition (MDA-MB-231 [3]): Active
Activity (MDA-MB-231 [4]): Active
Activity (MDA-MB-231 [5]): 1.55%
Activity (MDA-MB-231 [6]): 2.89%
Activity (MDA-MB-231 [7]): 5.24%
Activity (MDA-MB-231 [8]): 3.67%
Activity (MDA-MB-231 [9]): 3.92%
viability at 2.5 µM (MDA-MB-231 [10]): 84.7%
Activity (MDA-MB-231 [11]): 7.76%
Activity (MDA-MB-231 [12]): 5.98%
Activity (MDA-MB-231 [13]): 10.01%
viability at 5 µM (MDA-MB-231 [14]): 60.1%
Activity (MDA-MB-231 [15]): 23.86%
Activity (MDA-MB-231 [16]): Active
Activity (MDA-MB-231 [17]): Active
Activity (MDA-MB-231 [18]): Active
Activity (MDA-MB-231 [19]): Active
Activity (MDA-MB-231 [20]): Active
Activity (MDA-MB-231 [21]): Active
Activity (MDA-MB-231 [22]): Active
Activity (MDA-MB-231 [23]): Active
Activity (MDA-MB-231 [24]): Active
Activity (MDA-MB-231 [25]): Dose-Dependent Effect
Activity (MDA-MB-231 [26]): Dose-Dependent Effect
Activity (MDA-MB-231 [27]): Active
Activity (MDA-MB-231 [28]): Active
Activity (MDA-MB-231 [29]): Active

IC50 [30]: 242 nM
SMILES: COc1cc(Cl)c(C(=O)N[C@H](CN[C@H]2CC[C@@H](N)CC2)Cc2ccc(C#N)cc2)cc1-c1ccc(CN[C@H](C)c2ccc(C)cc2)o1
